Assay results reported in ChEMBL document CHEMBL3045046, “Synthesis, herbicidal activities, and 3D-QSAR of 2-cyanoacrylates containing aromatic methylamine moieties” (J Agric Food Chem, 2008).

Tests used:
Assay type in all cases: functional
[1] = test system: Amaranthus retroflexus; assay: Herbicidal activity against Amaranthus retroflexus assessed as inhibition of herb growth at 1.5 kg/ha during preemergence treatment protocol; conditions: pre-emergence, read-out: GI
[2] = test system: Digitaria sanguinalis; assay: Herbicidal activity against hairy Digitaria sanguinalis (hairy crabgrass) assessed as inhibition of herb growth at 1.5 kg/ha during postemergence treatment protocol; conditions: post-emergence, read-out: GI
[3] = test system: Medicago sativa; assay: Herbicidal activity against Medicago sativa (alfalfa) assessed as inhibition of herb growth at 1.5 kg/ha during postemergence treatment protocol; conditions: post-emergence, read-out: GI
[4] = test system: Amaranthus retroflexus; assay: Herbicidal activity against Amaranthus retroflexus assessed as inhibition of herb growth at 1.5 kg/ha during postemergence treatment protocol; conditions: post-emergence, read-out: GI
[5] = test system: Brassica napus; assay: Herbicidal activity against Brassica napus (oilseed rape) assessed as inhibition of herb growth at 1.5 kg/ha during postemergence treatment protocol; conditions: post-emergence, read-out: GI
[6] = test system: Digitaria sanguinalis; assay: Herbicidal activity against hairy Digitaria sanguinalis (hairy crabgrass) assessed as inhibition of herb growth at 1.5 kg/ha during preemergence treatment protocol; conditions: pre-emergence, read-out: GI
[7] = test system: Medicago sativa; assay: Herbicidal activity against Medicago sativa (alfalfa) assessed as inhibition of herb growth at 1.5 kg/ha during preemergence treatment protocol; conditions: pre-emergence, read-out: GI
[8] = test system: Brassica napus; assay: Herbicidal activity against Brassica napus (oilseed rape) assessed as inhibition of herb growth at 1.5 kg/ha during preemergence treatment protocol; conditions: pre-emergence, read-out: GI
[9] = test system: Spinacia oleracea; assay: Inhibition of photosynthetic electron transport in Spinacia oleracea (spinach)isolated chloroplasts assessed as inhibition of Hill reaction
Summary of the method: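 Chloroplasts from fresh spinach leaves, homogenised in ice-cold pH 7.8 buffer (0.4 M sucrose, 10 mM NaCl, 50 mM Tris-HCl), spun 3 min 120g then 5 min 1000g at 4 °C. Reaction buffer 350 mM NaCl, 10 mM Tris-HCl pH 7.8 with DCPIP; 2 min light (360 µmol m^-2 s^-1), DCPIP reduction at 620 nm. Compounds 0.01 mg/L–0.3 mg/mL in […]/water, ≥triplicate; IC50 by log-linear regression.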

[10] = Spinacia oleracea, read-out: pIC50 (converted)

Row | SMILES | inhibition of growth at 1500 g/ha [1] [%] | inhibition of growth at 1500 g/ha [2] [%] | inhibition of growth at 1500 g/ha [3] [%] | inhibition of growth at 1500 g/ha [4] [%] | inhibition of growth at 1500 g/ha [5] [%] | inhibition of growth at 1500 g/ha [6] [%] | inhibition of growth at 1500 g/ha [7] [%] | inhibition of growth at 1500 g/ha [8] [%] | IC50 [9] [ppm] | IC50 [9, 10] [nM]
1 | CCOCCOC(=O)/C(C#N)=C(\NCc1cnc(OC)nc1)C(C)C | 22.2 | 52.2 | 74 | 3.4 | 19.4 | 46.2 | 57.1 | 0 | – | –
2 | CCOCCOC(=O)/C(C#N)=C(\NCc1cnc(OCC)nc1)SC | 15.9 | 8.7 | 40.8 | 26.4 | 16.1 | 12.5 | 31.1 | 0 | 1.45 | 1070
3 | CCOCCOC(=O)/C(C#N)=C(\NCC1CCCO1)SC (stereo not given) | 9.5 | 0 | 23.4 | 37.8 | 47.5 | 35.7 | 21.8 | 0 | 27.92 | 20900
4 | CCOCCOC(=O)/C(C#N)=C(\NCC1CCCO1)C(C)C (stereo not given) | 3.2 | 100 | 60.5 | 100 | 97.2 | 40 | 20.3 | 80 | 6.874 | 6920
5 | CCOCCOC(=O)/C(C#N)=C(\NCC1CCOC1)C(C)C (stereo not given) | 12.6 | 57.6 | 41.3 | 37.8 | 88.2 | 0 | 2.3 | 0 | 41.4 | 41700
6 | CCOCCOC(=O)/C(C#N)=C(\NCc1ccoc1)C(C)C | 22.1 | 0 | 13.2 | 27.4 | 51.9 | 33.6 | 10.5 | 0 | 6.6 | 6610
7 | CCOCCOC(=O)/C(C#N)=C(\NCc1cnc(OCC)s1)C(C)C | 37.8 | 51.2 | 41.4 | 100 | 100 | 0 | 5.4 | 48.7 | 0.223 | 224
8 | CCCOc1ncc(CN/C(SC)=C(/C#N)C(=O)OCCOCC)s1 | 27 | 49.6 | 57.3 | 100 | 100 | 0 | 17.6 | 0 | 0.05 | 50.1
9 | CCCOc1ncc(CN/C(=C(/C#N)C(=O)OCCOCC)C(C)C)s1 | 27 | 52.8 | 48.7 | 100 | 100 | 6.9 | 0 | 9.8 | 0.08 | 79.4
10 | CCOCCOC(=O)/C(C#N)=C(\NCc1cnc(OC(C)C)s1)SC | 40.5 | 54.4 | 53.6 | 100 | 100 | 14.8 | 4.5 | 26 | 0.07 | 70.8
11 | CCOCCOC(=O)/C(C#N)=C(\NCc1cnc(OC(C)C)s1)C(C)C | 100 | 60.8 | 43.4 | 100 | 100 | 6.9 | 1.7 | 51.4 | 0.076 | 75.9
12 | CCOCCOC(=O)/C(C#N)=C(\NCc1cnc(OCC(F)(F)F)s1)SC | 43.2 | 47.2 | 60.9 | 98.7 | 100 | 8.9 | 1.7 | 65.4 | 0.055 | 55
13 | CCOCCOC(=O)/C(C#N)=C(\NCc1cnc(OCC(F)(F)F)s1)C(C)C | 51 | 95.2 | 53.3 | 100 | 100 | 34.6 | 0 | 71.9 | 0.074 | 74.1
14 | CCOCCOC(=O)/C(C#N)=C(\NCc1ccc(Cl)nn1)SC | 43.2 | 28.8 | 27.8 | 21.8 | 81 | 0 | 0 | 12.5 | 3.99 | 3980
15 | CCOCCOC(=O)/C(C#N)=C(\NCc1ccc(Cl)nn1)C(C)C | 27 | 48 | 31.4 | 91.6 | 100 | 10.9 | 4.5 | 59.5 | 4.3 | 4270
16 | CCOCCOC(=O)/C(C#N)=C(\NCc1ccc(OCC)nn1)SC | 56.8 | 0.8 | 24.2 | 32.9 | 64.6 | 0 | 0 | 0 | 12.29 | 9120
17 | CCOCCOC(=O)/C(C#N)=C(\NCc1ccc(OCC)nn1)C(C)C | 54 | 57.6 | 50.7 | 70.2 | 100 | 26.7 | 0 | 44.9 | – | –
18 | CCOCCOC(=O)/C(C#N)=C(\NCc1ccc(N2CCOCC2)nn1)SC | 13.5 | 2.4 | 32.8 | 24 | 18.1 | 6.9 | 10.1 | 10.9 | – | –
19 | CCOCCOC(=O)/C(C#N)=C(\NCc1ccc(N2CCOCC2)nn1)C(C)C | 5.4 | 13.6 | 15.2 | 19.1 | 85.4 | 22.8 | 2.6 | 49.8 | – | –
20 | CCOCCOC(=O)/C(C#N)=C(\NCc1cnc(OC)nc1)SC | 58.1 | 2.2 | 45.1 | 15.5 | 28.8 | 26 | 42.8 | 42.4 | 3.79 | 3800
21 | CCOCCOC(=O)/C(C#N)=C(/CC)NCc1cnc(OC)nc1 | 34.6 | 2.2 | 26 | 20.7 | 63.7 | 36 | 29.4 | 51.5 | – | –
22 | CCOCCOC(=O)/C(C#N)=C(\NCc1cnc(Br)s1)C(C)C | 18.9 | 48 | 30.8 | 100 | 100 | 3 | 1.7 | 82.2 | 0.107 | 107
23 | CCOCCOC(=O)/C(C#N)=C(\NCc1cnc(OCC)s1)SC | 43.2 | 51.2 | 62.6 | 100 | 100 | 44.6 | 14.8 | 23.3 | 0.115 | 115
